Pf Dd2 growth = P. falciparum Dd2 growth inhibitors, primary screen, SYBR Green fluorescence, single dose replicates | 72 h; active compounds read low | activity change, % at 10 µM | 2.3% of 94,000 active; in the data active = activity change below about -80%; inconclusive = no clear call, values can overlap the other calls
IDH1 mut inh = inhibitors of IDH1 R132H reductase, primary screen, biochemical, plate reader, single point | Isocitrate dehydrogenase [NADP] cytoplasmic (Homo sapiens), O75874 | 0.18% of 70,000 active | inhibition, % at 10 µM | AID 624101, 2012 | diaphorase/resazurin fluorescence, 60 min; in the data active = inhibition above about 34%; inconclusive = no clear call, values can overlap the other calls; inactive = below about 11%
T cruzi growth-1 = T. cruzi intracellular proliferation inhibitors, primary screen, cell-based, beta-gal Tulahuen parasites, NIH3T3 host, luminescence. 5.9% of 77,000 active. inhibition, % at 8.34 µM. T. cruzi beta-gal in NIH3T3, GalScreen luminescence, 90 h;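 active = mean inhibition above about 93%, with at least 55% of replicates each passing it, limit read from the data, passing the limit was not always enough; inconclusive = only one of those two conditions holds; inactive = neither condition holds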
GASC1 inh = inhibitors of GASC-1 (KDM4C) histone demethylase, primary screen, biochemical, single concentration HTS; Lysine-specific demethylase 4C (Homo sapiens), Q9H3R0; inhibition, % at 12.5 µM; 0.15% of 96,000 active; GST-KDM4C 2-372, H3K9me3 peptide, LANCE TR-FRET; AID 720574, 2013;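 active = mean replicate inhibition above about 25%, with at least 55% of replicates also reaching it, limit read from the data, passing the limit was not always enough; inconclusive = only one of those two conditions met; inactive = neither condition met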
Target sequence (Q9H3R0 2-372 limits assumed): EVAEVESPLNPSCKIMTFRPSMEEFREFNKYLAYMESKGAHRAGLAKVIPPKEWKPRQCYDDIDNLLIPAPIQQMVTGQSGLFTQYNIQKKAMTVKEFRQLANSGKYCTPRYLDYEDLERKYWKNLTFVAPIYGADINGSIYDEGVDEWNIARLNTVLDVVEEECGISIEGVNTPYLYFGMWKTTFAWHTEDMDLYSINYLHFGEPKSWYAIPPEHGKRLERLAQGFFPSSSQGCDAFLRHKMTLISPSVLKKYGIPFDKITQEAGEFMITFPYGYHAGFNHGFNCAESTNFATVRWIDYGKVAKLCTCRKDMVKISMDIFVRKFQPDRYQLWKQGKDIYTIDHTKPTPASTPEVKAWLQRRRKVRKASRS
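System: N-terminal GST-fused human GASC-1 (KDM4C) fragment, residues 2-372 / Amount: 10 nM GST-KDM4C in enzyme reaction / Also added: H3K9me3 peptide with Fe(II)/2OG / Times: 30 min demethylation and 1 h detection at room temperature / Signal: LANCE TR-FRET / Read-out basis: Fall in 671/618 emission ratio as inhibition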
T cruzi growth-2 = T. cruzi intracellular proliferation inhibitors, confirmation, cell-based, NIH3T3 host, beta-gal parasite, luminescence, cherry-pick; shares compounds with T cruzi growth-1; T. cruzi beta-gal in NIH3T3, GalScreen luminescence, 90 h; inhibition, % at 8.35 µM; 72% of 5,600 active; AID 651739, 2012;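 active = mean replicate inhibition above about 95% and at least 55% of replicates individually reaching it, limit read from the data; inconclusive = only one of the two criteria is met; inactive = neither criterion is met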
T cruzi growth-3 = inhibitors of intracellular T. cruzi replication, confirmation, NIH3T3 host cells, beta-gal parasites, cherry-pick, set 2; T. cruzi beta-gal in NIH3T3, GalScreen luminescence, 90 h; inhibition, % at 2.09 µM; 21% of 5,600 active; shares compounds with T cruzi growth-1;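 active = mean inhibition above about 95%, with at least 55% of replicates also reaching it, limit read from the data; inconclusive = meets just one of the two conditions; inactive = meets neither condition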
NIH3T3 tox = cytotoxicity in mouse NIH/3T3 fibroblasts, confirmation, cytotoxicity control for T. cruzi proliferation inhibitor project, cell-based, cherry-pick, single point; shares compounds with T cruzi growth-1; cytotoxicity (signal decrease), % at 8.35 µM; 14% of 5,600 active; NIH/3T3 viability, CellTiter-Glo ATP luminescence, 90 h;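 active = mean signal decrease across replicates above about 35% based on untreated-well scatter, with enough replicates individually passing, limit read from the data; inconclusive = no rule stated though some were filed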
3T3 cytotox 2 = NIH/3T3 fibroblast cytotoxicity, confirmation, cytotoxicity control, cell-based, cherry-pick, single point, set 2. 56% of 5,600 active. shares compounds with T cruzi growth-1. inhibition, % at 24.9 µM. NIH/3T3 viability, CellTiter-Glo ATP luminescence, 90 h;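 active = mean loss of cell viability signal at or above a set limit, and enough replicates individually reaching it; inconclusive = meets only the mean limit or only the replicate share; inactive = meets neither condition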
A number is an active result. Rows were chosen to be rich in hits. Some 5.8% of all compounds tested hit in one or more screens of this group.

Cc1ccc(S(=O)(=O)Nc2ccc3c(c2)C(=O)N([C@H](C)CO)C[C@H](C)[C@@H](CN(C)S(=O)(=O)c2ccc(C)cc2)OCCCC[C@H](C)O3)cc1 was read as Pf Dd2 growth inactive, T cruzi growth-1 98, GASC1 inh inactive, T cruzi growth-2 97, T cruzi growth-3 inactive, NIH3T3 tox 75 and 3T3 cytotox 2 59.
COc1ccccc1-n1c(CSc2nc3cc(C(=O)N4CCCC4)ccc3s2)nc2ccccc2c1=O was read as IDH1 mut inh inactive.
`Cc1ccc(S(=O)(=O)Nc2ccc3c(c2)C(=O)N([C@H](C)CO)C[C@@H](C)[C@@H](CN(C)Cc2ccc(Cl)c(Cl)c2)O3)cc1` gave Pf Dd2 growth inactive, IDH1 mut inh inactive, T cruzi growth-1 inconclusive, GASC1 inh inactive, T cruzi growth-2 95.0, T cruzi growth-3 inactive, NIH3T3 tox 64.7 and 3T3 cytotox 2 105.5.
For OC[C@@H]1[C@H](c2ccc(C#CC3CCCC3)cc2)[C@H]2CN(CCC(F)(F)F)CCCCN12 the results were Pf Dd2 growth inconclusive, T cruzi growth-1 101.2, GASC1 inh inactive, T cruzi growth-2 inactive, T cruzi growth-3 109.2, NIH3T3 tox 58.0 and 3T3 cytotox 2 105.0.
Screening COc1ccc(CNC(=O)C[C@@H]2C[C@H]3c4cc(NC(=O)C5CCC5)ccc4O[C@H]3[C@H](CO)O2)cc1 returned Pf Dd2 growth inactive, IDH1 mut inh inactive, T cruzi growth-1 177, GASC1 inh inactive, T cruzi growth-2 inconclusive, T cruzi growth-3 inactive, NIH3T3 tox inactive and 3T3 cytotox 2 inactive.
C[C@H](CO)N1C[C@H](C)[C@@H](CN(C)Cc2ccc(Oc3ccccc3)cc2)Oc2ccc(NC(=O)Nc3ccccc3)cc2C1=O was read as Pf Dd2 growth inactive, T cruzi growth-1 inactive and GASC1 inh inactive.
For CCc1ccc(-n2nc3ccc(NC(=O)COc4ccccc4[N+](=O)[O-])cc3n2)cc1 the results were IDH1 mut inh inactive.
CCCC#Cc1ccc2c(c1)O[C@H](CN(C)C(=O)NCCC)[C@@H](C)CN([C@H](C)CO)S2(=O)=O was read as Pf Dd2 growth inactive, IDH1 mut inh inactive, T cruzi growth-1 inactive and GASC1 inh inactive.
For C[C@@H]1CN([C@H](C)CO)S(=O)(=O)c2ccc(C#CC3CC3)cc2O[C@@H]1CN(C)C(=O)Cc1ccncc1 the results were Pf Dd2 growth inactive, T cruzi growth-1 inconclusive, GASC1 inh inactive, T cruzi growth-2 102.5, T cruzi growth-3 inactive, NIH3T3 tox inactive and 3T3 cytotox 2 inactive.
`Cc1noc(C)c1NC(=O)Nc1ccc2c(c1)C(=O)N([C@H](C)CO)C[C@H](C)[C@@H](CN(C)S(=O)(=O)c1ccc(Cl)cc1)OCCCC[C@@H](C)O2` gave Pf Dd2 growth inactive, IDH1 mut inh inactive and T cruzi growth-1 inactive.
Screening O=C(CCCCCCC(=O)Nc1ccccc1O)N/N=C/c1ccc(OCc2ccccc2)cc1O returned IDH1 mut inh inactive.
For CC(C(=O)Nc1cc(C(F)(F)F)ccc1Cl)n1cc([N+](=O)[O-])cn1 (stereo unspecified) the results were IDH1 mut inh inactive.
`CN(C)C(=O)c1ccc(-c2ccc([C@H]3[C@@H](CO)N4CCCCN(CCC(F)(F)F)C[C@H]34)cc2)cc1` gave Pf Dd2 growth inactive, T cruzi growth-1 100.9, GASC1 inh inactive, T cruzi growth-2 100.0, T cruzi growth-3 inactive, NIH3T3 tox inactive and 3T3 cytotox 2 inactive.
C[C@@H]1CCCCO[C@@H](CN(C)Cc2ccc(Cl)c(Cl)c2)[C@H](C)CN([C@@H](C)CO)C(=O)c2cc(NC(=O)Cc3ccccc3)ccc2O1 was read as Pf Dd2 growth inactive, IDH1 mut inh inactive, T cruzi growth-1 inactive and GASC1 inh inactive.
For CCCCn1cc(C2CC(=O)N(c3ccc(Br)cc3)C2=O)c2ccccc21 (stereo unspecified) the results were IDH1 mut inh inactive.
For COc1ccc(S(=O)(=O)N(C)C[C@H]2OCCCC[C@@H](C)Oc3ccc(NS(=O)(=O)c4cn(C)cn4)cc3C(=O)N([C@@H](C)CO)C[C@H]2C)cc1 the results were Pf Dd2 growth inactive, T cruzi growth-1 103.2, GASC1 inh inactive, T cruzi growth-2 106.6, T cruzi growth-3 inactive, NIH3T3 tox inactive and 3T3 cytotox 2 inactive.
Screening Cc1cc(CNC(=S)Nc2ccc(S(N)(=O)=O)cc2)nn1C returned IDH1 mut inh inactive.
For O=C(Nc1ccc(F)cc1)N1CCCCN2[C@H](CO)[C@H](c3ccc(C4=CCCCC4)cc3)[C@@H]2C1 the results were Pf Dd2 growth inactive, T cruzi growth-1 118, GASC1 inh inactive, T cruzi growth-2 107, T cruzi growth-3 98, NIH3T3 tox inactive and 3T3 cytotox 2 63.
`C[C@H](CO)N1C[C@H](C)[C@H](CN(C)C(=O)Nc2ccc(C(F)(F)F)cc2)OCCCC[C@H](C)Oc2ccc(NC(=O)c3ccncc3)cc2C1=O` gave Pf Dd2 growth inactive, T cruzi growth-1 107.4, GASC1 inh inactive, T cruzi growth-2 108.7, T cruzi growth-3 99.1, NIH3T3 tox inactive and 3T3 cytotox 2 37.2.
`C[C@@H]1CN([C@@H](C)CO)C(=O)c2cc(/C=C/c3ccccc3)cnc2O[C@H]1CN(C)Cc1ccncc1` gave Pf Dd2 growth inactive, IDH1 mut inh inactive, T cruzi growth-1 120, GASC1 inh inactive, T cruzi growth-2 114, T cruzi growth-3 inactive, NIH3T3 tox inactive and 3T3 cytotox 2 inactive.
Screening C[C@@H]1CN([C@H](C)CO)S(=O)(=O)c2ccc(C3=CCCC3)cc2O[C@@H]1CN(C)Cc1ccccc1 returned Pf Dd2 growth inactive, IDH1 mut inh inactive, T cruzi growth-1 109, GASC1 inh inactive, T cruzi growth-2 100, T cruzi growth-3 inactive, NIH3T3 tox inactive and 3T3 cytotox 2 107.
Screening COC(=O)c1c(N)oc2c(-c3cccc(C(F)(F)F)c3)c3c(C(=O)OC)c(N)oc3cc12 returned IDH1 mut inh inactive.
For C[C@H]1CN([C@@H](C)CO)C(=O)c2cc(C#Cc3ccccc3)cnc2O[C@@H]1CN(C)C(=O)CCN1CCCCC1 the results were Pf Dd2 growth inactive, IDH1 mut inh inactive, T cruzi growth-1 inactive and GASC1 inh inactive.
